Measured values published in ChEMBL document CHEMBL3414463, “Discovery of potent and selective 8-fluorotriazolopyridine c-Met inhibitors” (J Med Chem, 2015).

Tests used:
[1] = target: T1, Hepatocyte growth factor receptor (Homo sapiens, UniProt P08581); test: Inhibition of recombinant c-Met kinase domain (unknown origin) incubated for 30 mins using gastrin peptide substrate by HTRF assay
[2] = target: T1, Hepatocyte growth factor receptor; test: Inhibition of HGF-stimulated c-Met autophosphorylation in serum starved human PC3 cells pre-incubated for 1 hr followed by human recombinant HGF stimulation for 10 mins by quantitative electrochemiluminescence immunoassay; type: cell-based, PC-3
Outline: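 Serum-starved PC-3 cells (plated in high-glucose DMEM/10% FBS, then 16 h in low-glucose DMEM with 0.1% BSA) were treated with a 10-point inhibitor dilution for 1 h at 37 °C. Cells were then stimulated with 200 ng/mL recombinant human HGF for 10 min and lysed. Phospho-c-Met was captured with biotinylated anti-c-Met and 4G10 by electrochemiluminescence. IC50, n ≥ 2.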

[3] = Clearance in Sprague-Dawley rat at 0.25 mg/kg, iv; type: ADME, organism-based; set-up: dose 0.25 mg/kg, route intravenous; details: Sprague-Dawley, in vivo
[4] = Volume of distribution at steady state in Sprague-Dawley rat at 0.25 mg/kg, iv; type: ADME, organism-based; set-up: dose 0.25 mg/kg, route intravenous; details: in vivo, read-out: Vdss
Outline: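 Male Sprague-Dawley rats were given a single IV dose of 0.25 mg/kg. The vehicle was DMSO, or for some compounds 20% (w/v) hydroxypropyl β-cyclodextrin in water adjusted to pH 3.5 with MSA. NC marks cases where the terminal disposition rate constant could not be characterized for lack of slope.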

[5] = Half life in Sprague-Dawley rat at 0.25 mg/kg, iv; type: ADME, organism-based; set-up: dose 0.25 mg/kg, route intravenous; details: in vivo
[6] = AUC (0 to infinity) in Sprague-Dawley rat at 0.25 mg/kg, iv; type: ADME, organism-based, Plasma; set-up: dose 0.25 mg/kg, route intravenous, time infinity; details: Sprague-Dawley, plasma
[7] = Oral bioavailability in Sprague-Dawley rat at 2 mg/kg; type: ADME, organism-based; details: in vivo
Outline: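 Male Sprague-Dawley rats given 2.0 mg/kg orally in 2% (w/v) hydroxypropylmethylcellulose, 1% (w/v) Tween 80 in water, pH 2.2 (adjusted with HCl or MSA). Some inhibitors instead used 10% (v/v) dimethylacetamide in the same vehicle.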

[8] = Drug level in mouse liver microsomes treated with 5-(8-Fluoro-3-(1-(3-methoxyquinolin-6-yl)ethyl)[1,2,4]-triazolo[4,3-a]pyridin-6-yl)-3-methylisoxazole assessed as compound formation in presence of NADPH by LC-MS/MS method; type: ADME
Outline: (§1)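 Compound incubated with NADPH in mouse, rat, dog, monkey or human liver microsomes. Metabolites were identified by accurate mass spectrometry and MS/MS, and selected ion chromatograms were used to build metabolite profiles.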

Liver microsome [9] = test: Drug level in rat liver microsomes treated with 5-(8-Fluoro-3-(1-(3-methoxyquinolin-6-yl)ethyl)[1,2,4]-triazolo[4,3-a]pyridin-6-yl)-3-methylisoxazole assessed as compound formation in presence of NADPH by LC-MS/MS method; type: ADME; outline: as §1
Liver microsome [10] = test: Drug level in dog liver microsomes treated with 5-(8-Fluoro-3-(1-(3-methoxyquinolin-6-yl)ethyl)[1,2,4]-triazolo[4,3-a]pyridin-6-yl)-3-methylisoxazole assessed as compound formation in presence of NADPH by LC-MS/MS method; type: ADME, Canis lupus familiaris; outline: as §1
Cytochrome P450 2D6 = Cytochrome P450 2D6 (Homo sapiens, UniProt P10635); test: Inhibition of CYP2D6 (unknown origin); type: ADME
Chain of Cytochrome P450 2D6 (P10635 whole entry): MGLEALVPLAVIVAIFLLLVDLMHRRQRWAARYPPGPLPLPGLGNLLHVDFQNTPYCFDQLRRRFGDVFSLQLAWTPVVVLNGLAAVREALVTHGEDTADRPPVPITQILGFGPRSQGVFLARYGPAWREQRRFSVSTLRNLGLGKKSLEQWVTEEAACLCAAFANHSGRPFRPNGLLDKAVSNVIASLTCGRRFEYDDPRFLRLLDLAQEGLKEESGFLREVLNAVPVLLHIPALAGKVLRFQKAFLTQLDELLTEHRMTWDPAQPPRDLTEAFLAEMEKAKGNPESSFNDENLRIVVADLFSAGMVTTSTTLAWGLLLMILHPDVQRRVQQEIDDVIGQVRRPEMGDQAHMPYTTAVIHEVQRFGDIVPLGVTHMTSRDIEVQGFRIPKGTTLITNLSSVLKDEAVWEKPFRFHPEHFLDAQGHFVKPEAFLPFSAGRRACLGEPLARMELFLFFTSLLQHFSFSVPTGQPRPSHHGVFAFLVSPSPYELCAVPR

Cytochrome P450 3A4 = Cytochrome P450 3A4 (Homo sapiens, UniProt P08684); test: Inhibition of CYP3A4 (unknown origin); type: ADME
Chain of Cytochrome P450 3A4 (P08684 whole entry): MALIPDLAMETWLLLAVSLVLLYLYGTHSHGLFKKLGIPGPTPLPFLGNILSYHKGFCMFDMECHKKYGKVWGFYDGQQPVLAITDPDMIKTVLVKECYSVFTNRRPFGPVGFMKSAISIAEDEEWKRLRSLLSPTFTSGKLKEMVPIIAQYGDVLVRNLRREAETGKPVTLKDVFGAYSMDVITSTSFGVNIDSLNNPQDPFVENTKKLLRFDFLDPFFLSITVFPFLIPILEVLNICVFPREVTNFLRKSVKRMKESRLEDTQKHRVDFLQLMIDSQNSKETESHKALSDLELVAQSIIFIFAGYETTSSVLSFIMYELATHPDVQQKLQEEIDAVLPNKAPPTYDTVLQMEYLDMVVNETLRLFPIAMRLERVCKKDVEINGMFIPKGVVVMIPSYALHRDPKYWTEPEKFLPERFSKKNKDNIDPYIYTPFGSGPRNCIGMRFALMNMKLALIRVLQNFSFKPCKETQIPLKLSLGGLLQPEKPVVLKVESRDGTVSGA

Liver microsome [11] = test: Stability in human liver microsomes assessed as compound turnover rate; type: ADME
Liver microsome [12] = test: Stability in rat liver microsomes assessed as compound turnover rate; type: ADME

T1 sequence (P08581 whole entry, the tested form may be a part): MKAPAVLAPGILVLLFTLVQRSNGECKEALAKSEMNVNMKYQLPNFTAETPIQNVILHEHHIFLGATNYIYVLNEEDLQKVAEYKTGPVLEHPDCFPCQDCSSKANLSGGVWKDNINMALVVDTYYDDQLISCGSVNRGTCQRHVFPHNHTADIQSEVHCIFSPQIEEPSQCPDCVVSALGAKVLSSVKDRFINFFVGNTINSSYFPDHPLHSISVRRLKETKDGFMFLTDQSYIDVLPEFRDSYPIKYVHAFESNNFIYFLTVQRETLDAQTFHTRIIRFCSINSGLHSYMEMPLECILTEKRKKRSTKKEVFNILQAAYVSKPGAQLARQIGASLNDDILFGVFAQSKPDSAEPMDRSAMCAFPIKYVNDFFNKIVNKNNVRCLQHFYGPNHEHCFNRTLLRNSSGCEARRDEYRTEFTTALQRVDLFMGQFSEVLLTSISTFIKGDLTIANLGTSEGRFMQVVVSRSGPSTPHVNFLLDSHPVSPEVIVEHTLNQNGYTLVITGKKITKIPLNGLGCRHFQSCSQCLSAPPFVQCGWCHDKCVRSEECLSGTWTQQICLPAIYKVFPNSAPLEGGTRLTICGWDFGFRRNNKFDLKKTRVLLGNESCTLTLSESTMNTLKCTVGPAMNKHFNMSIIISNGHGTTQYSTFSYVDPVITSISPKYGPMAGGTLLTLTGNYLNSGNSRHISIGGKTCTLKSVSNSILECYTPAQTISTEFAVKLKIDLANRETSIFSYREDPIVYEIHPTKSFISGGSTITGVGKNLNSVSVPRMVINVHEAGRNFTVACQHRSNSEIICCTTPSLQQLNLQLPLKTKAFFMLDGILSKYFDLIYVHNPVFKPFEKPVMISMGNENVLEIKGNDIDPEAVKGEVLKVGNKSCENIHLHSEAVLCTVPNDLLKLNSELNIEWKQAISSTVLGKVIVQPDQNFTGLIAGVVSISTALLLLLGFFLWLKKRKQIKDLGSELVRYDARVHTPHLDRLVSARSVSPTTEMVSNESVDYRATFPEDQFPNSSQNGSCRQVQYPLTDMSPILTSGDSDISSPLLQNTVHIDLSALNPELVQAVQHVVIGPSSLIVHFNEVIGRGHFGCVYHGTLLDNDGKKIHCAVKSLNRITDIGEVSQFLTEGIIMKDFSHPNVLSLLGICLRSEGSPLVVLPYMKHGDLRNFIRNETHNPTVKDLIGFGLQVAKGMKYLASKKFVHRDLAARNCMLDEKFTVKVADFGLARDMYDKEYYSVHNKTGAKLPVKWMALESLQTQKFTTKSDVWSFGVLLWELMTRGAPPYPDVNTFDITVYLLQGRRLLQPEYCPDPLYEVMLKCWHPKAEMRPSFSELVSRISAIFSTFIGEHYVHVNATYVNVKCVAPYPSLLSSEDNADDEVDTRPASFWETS

SMILES | IC50 [1] | IC50 [2] | clearance [3] | Vd [4] | half-life [5] | AUC(0-inf) [6] | bioavailability [7] | also measured
COc1cnc2ccc([C@@](C)(F)c3nnc4c(F)cc(-c5cc(C)ns5)cn34)cc2c1 | 5 nM | 4 nM | 22.2 mL/min/kg | 1.25 L/kg | 1.1 h | 0.52 µM·h | 10% | –
Cc1cc(-c2cc(F)c3nnc([C@@H](C)c4ccc5ncccc5c4)n3c2)sn1 | 7 nM | 12 nM | 25.5 mL/min/kg | 0.38 L/kg | 0.33 h | 0.44 µM·h | – | –
COc1ccc2c(OCc3nnc4c(F)cc(-c5ccccc5)cn34)ccnc2c1 | 7 nM | – | – | – | – | – | – | –
COc1cnc2ccc([C@@](C)(F)c3nnc4c(F)cc(-c5cnn(C)c5)cn34)cc2c1 | 5 nM | 7 nM | 4.5 mL/min/kg | 0.64 L/kg | 2.2 h | 2.5 µM·h | 27% | –
COc1cnc2ccc([C@H](C)c3nnc4c(F)cc(-c5cc(CO)no5)cn34)cc2c1 | – | – | – | – | – | – | – | Drug metabolism [8]: metabolite_detected; Drug metabolism (Liver microsome [9]): metabolite_detected; Drug metabolism (Liver microsome [10]): metabolite_detected
Fc1cc(-c2cscn2)cn2c(C(F)(F)c3ccc4ncccc4c3)nnc12 | 4 nM | 7 nM | 27.8 mL/min/kg | 0.39 L/kg | 0.3 h | 0.38 µM·h | 110% | inhibition (INH) (Cytochrome P450 2D6): Not Active; inhibition (INH) (Cytochrome P450 3A4): Not Active
COc1cnc2ccc([C@@H](C)c3nnc4c(F)cc(-c5cc(C)no5)cn34)cc2c1 | 370 nM | – | – | – | – | – | – | –
Cc1ncc(-c2cc(F)c3nnc(C(F)(F)c4ccc5ncccc5c4)n3c2)s1 | 11 nM | 35 nM | – | – | – | – | – | inhibition (INH) (Cytochrome P450 2D6): Not Active; inhibition (INH) (Cytochrome P450 3A4): Not Active
COc1cnc2ccc(C(F)(F)c3nnc4c(F)cc(-c5cc(C)no5)cn34)cc2c1 | 3 nM | 8 nM | < 0.167 mL/min/kg | 0.09 L/kg | – | 101 µM·h | 35% | Stability (Liver microsome [11]): Stable; Stability (Liver microsome [12]): Stable; inhibition (INH) (Cytochrome P450 2D6): Not Active; inhibition (INH) (Cytochrome P450 3A4): Not Active
Cc1cc(-c2cc(F)c3nnc(C(C)(C)c4ccc5ncc(O)cc5c4)n3c2)on1 | > 400 nM | – | – | – | – | – | – | –
Fc1cc(-c2ccccc2)cn2c(C(F)(F)c3ccc4ncccc4c3)nnc12 | 23 nM | – | – | – | – | – | – | –
Fc1cc(-c2cnn(C3CC3)c2)cn2c(C(F)(F)c3ccc4ncccc4c3)nnc12 | 24 nM | 25 nM | 0.167 mL/min/kg | 0.09 L/kg | 4.4 h | 42.6 µM·h | 40% | inhibition (INH) (Cytochrome P450 2D6): Not Active; inhibition (INH) (Cytochrome P450 3A4): Not Active
COc1cnc2ccc(C(F)(F)c3nnc4c(F)cc(-c5cscn5)cn34)cc2c1 | 2 nM | 7 nM | 1.5 mL/min/kg | 0.18 L/kg | 1.5 h | 6.5 µM·h | 9% | Stability (Liver microsome [11]): Stable; Stability (Liver microsome [12]): Stable; inhibition (INH) (Cytochrome P450 2D6): Not Active; inhibition (INH) (Cytochrome P450 3A4): Not Active
Cn1cc(-c2cc(F)c3nnc(C(F)(F)c4ccc5ncccc5c4)n3c2)cn1 | 22 nM | 15 nM | 0.167 mL/min/kg | 0.13 L/kg | 6.6 h | 44.4 µM·h | 110% | inhibition (INH) (Cytochrome P450 2D6): Not Active; inhibition (INH) (Cytochrome P450 3A4): Not Active
Cc1cc(-c2cc(F)c3nnc(C(F)(F)c4ccc5ncccc5c4)n3c2)on1 | 9 nM | 9 nM | 0.667 mL/min/kg | 0.13 L/kg | 2.5 h | 18.5 µM·h | 62% | inhibition (INH) (Cytochrome P450 2D6): Not Active; inhibition (INH) (Cytochrome P450 3A4): Not Active
Fc1cc(-c2ccccc2)cn2c(Cc3ccc4ncccc4c3)nnc12 | 60 nM | – | – | – | – | – | – | –
c1ccc(-c2ccc3nnc(Cc4ccc5ncccc5c4)n3c2)cc1 | 210 nM | – | – | – | – | – | – | –

SMILES | IC50 [1] | IC50 [2] | clearance [3] | Vd [4] | half-life [5] | AUC(0-inf) [6] | bioavailability [7] | also measured
CC(=O)Nc1nc2ccc(Cc3nnc4c(F)cc(-c5cnn(C)c5)cn34)cc2s1 | 67 nM | – | – | – | – | – | – | –
COc1cnc2ccc(C3(c4nnc5c(F)cc(-c6cc(C)no6)cn45)CC3)cc2c1 | 93 nM | – | – | – | – | – | – | –
COc1cnc2ccc([C@@](C)(F)c3nnc4c(F)cc(-c5cc(C)no5)cn34)cc2c1 | 2 nM | 3 nM | 4.17 mL/min/kg | 0.79 L/kg | 2.7 h | 2.4 µM·h | 38% | –
Cn1cc(-c2cc(F)c3nnc(Cc4ccc5nccnc5c4)n3c2)cn1 | 182 nM | – | – | – | – | – | – | –
Cc1cc(-c2cc(F)c3nnc([C@@](C)(F)c4ccc5ncccc5c4)n3c2)sn1 | 780 nM | – | – | – | – | – | – | –
Cn1cc(-c2cc(F)c3nnc(Cc4ccc5ncccc5c4)n3c2)cn1 | 18 nM | – | – | – | – | – | – | –
COc1cnc2ccc(Cc3nnc4c(F)cc(-c5cnn(C)c5)cn34)cc2c1 | 11 nM | – | – | – | – | – | – | –
Cn1cc(-c2cc(F)c3nnc(Cc4ccc5ncc(O)cc5c4)n3c2)cn1 | 51 nM | – | – | – | – | – | – | –
CC[C@@H](c1ccc2ncc(OC)cc2c1)c1nnc2c(F)cc(-c3cc(C)no3)cn12 | 28 nM | 67 nM | – | – | – | – | – | –
COc1ccc2c(OCc3nnc4ccc(-c5ccccc5)cn34)ccnc2c1 | 31 nM | – | – | – | – | – | – | –
COc1cnc2ccc([C@H](C)c3nnc4c(F)cc(-c5cnn(C)c5)cn34)cc2c1 | 2 nM | 15 nM | 2.33 mL/min/kg | 0.25 L/kg | 1.8 h | 4.5 µM·h | 13% | –
COc1cnc2ccc([C@H](C)c3nnc4c(F)cc(-c5cn(C)cn5)cn34)cc2c1 | 1 nM | 4 nM | 4.33 mL/min/kg | 0.37 L/kg | 1.3 h | 2.7 µM·h | 27% | –
COc1cnc2ccc([C@H](C)c3nnc4c(F)cc(-c5cc(C)ns5)cn34)cc2c1 | 9 nM | 22 nM | – | – | 2.8 h | 10.5 µM·h | – | –
Cn1cc(-c2cc(F)c3nnc(Cc4ccc5nc(N)sc5c4)n3c2)cn1 | 52 nM | – | – | – | – | – | – | –
Fc1cc(-c2ccccn2)cn2c(C(F)(F)c3ccc4ncccc4c3)nnc12 | 12 nM | 32 nM | – | – | – | – | – | inhibition (INH) (Cytochrome P450 2D6): Not Active; inhibition (INH) (Cytochrome P450 3A4): Not Active
Cc1cc(-c2cc(F)c3nnc([C@](C)(F)c4ccc5ncccc5c4)n3c2)sn1 | 5 nM | 6 nM | 30.2 mL/min/kg | 1.07 L/kg | 0.72 h | 0.37 µM·h | 27% | –
